Source: PubChem
The list is not random: actives were taken first. Their share in the collection is about 4.6%.
TAAR1 antag: human TAAR1 antagonists, primary screen, Fluo-8 calcium fluorescence, CHO RD-HGA16 cells; Trace amine-associated receptor 1 (Homo sapiens), Q96RJ0; antagonist; inhibition, % at 3 µM; 1.5% of 360,000 active;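 active means inhibition above a per-plate cutoff, the mean inhibition of test compounds on that plate plus 3 SD, cut at about 49% in these data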;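 further: 0% = DMSO plus EC80 beta-PEA response and 100% = DMSO alone without agonist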
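Test system: RD-HGA16 CHO cells with stable hTAAR1 and Gα16 / Probe or stimulus: EC80 β-phenethylamine stimulus / Times: seeding 17-24 h prior, 75-min 37 °C, 30-min RT dye loading / Detection: Fluo-8 calcium-sensitive fluorescence / Read-out basis: % inhibition scaled between DMSO and EC80 PEA controls / Repeats: singlicate, one well per test compound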
TAAR1 ag: human TAAR1 agonists, primary screen, Fluo-8 calcium fluorescence, CHO RD-HGA16 cells; Trace amine-associated receptor 1 (Homo sapiens), Q96RJ0; vehicle wells 0%, saturating PEA agonist 100%; activation, % at 3 µM; 0.99% of 360,000 active; AID 624467, 2012;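 active means activation above the mean activation of all test compounds in the run plus 3 SD, cut at about 38% in these data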
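test system = CHO RD-HGA16 cells carrying human TAAR1 plus Gα16 | schedule = 17-24 h seeding, 75 min 37 °C dye, 30 min RT | compound dosing = 3 µM single concentration | control set = DMSO and PEA EC100 | replicates = n 1 | signal = Fluo-8 fluorescence, 5 s baseline then 140 s kinetic read | measure = percent activation vs PEA EC100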
CHO parental Ca: ATP-evoked calcium signal inhibitors, parental CHO, primary screen, counter-screen for OX1R antagonist project, cell-based, fluorescence, Fluo-8 calcium dye; parental CHO-K1, ATP-induced calcium, Fluo-8 fluorescence; inhibition, % at 5.6 µM; 0.63% of 330,000 active;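 active means inhibition above that plate's mean sample inhibition plus 3 SD, cut at about 26% in these data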;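 further: 0% = ATP-challenged DMSO wells and 100% = DMSO wells without ATP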
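Assay system – parental CHO cells · Reagent – ATP stimulus · Detection – intracellular calcium via Fluo-8 no-wash fluorescent dye · Evaluation – percent inhibition of ATP-evoked calcium rise, normalized to controls · Controls – ATP wells versus no-ATP DMSO wells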
OX1R antag-1: antagonists of human orexin 1 receptor (OX1R); 1.8% of 330,000 active; OX1R-expressing cells, FRET antagonist read-out; AID 485270, 2010; inhibition, % at 6.6 µM; Orexin/Hypocretin receptor type 1 (Homo sapiens), O43613; in the data active means inhibition mostly above about 38%, no sharp cut-off; inactive means mostly below about 40%;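 further: 0% = agonist challenge alone and 100% = reference antagonist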
OX1R antag-2: OX1R (HCRTR1) antagonists, primary screen, fluorescence, CHO/OX1R cells, Fluo-8 calcium, orexin A; Fluo-8 calcium fluorescence; inhibition, % at 5 µM; 0.43% of 330,000 active;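 active means inhibition above its plate's threshold, mean inhibition of all tested compounds on the plate plus 3 SD, cut at about 37% in these data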;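 further: 0% = orexin A challenge wells and 100% = SB-334867-A antagonist wells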
GPR7 antag: GPR7 receptor antagonists, primary screen, cell-based, fluorescence, single concentration. Neuropeptides B/W receptor type 1 (Homo sapiens), P48145. GPR7-expressing cells, fluorescence antagonist assay. inhibition, % at 4.4 µM. 1.1% of 290,000 active; in the data active means inhibition above about 16%, passing the limit was not always enough;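 further: cells stimulated with the agonist NPW; 0% = agonist with vehicle and 100% = vehicle without agonist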
Target sequence (P48145 whole entry, looked up): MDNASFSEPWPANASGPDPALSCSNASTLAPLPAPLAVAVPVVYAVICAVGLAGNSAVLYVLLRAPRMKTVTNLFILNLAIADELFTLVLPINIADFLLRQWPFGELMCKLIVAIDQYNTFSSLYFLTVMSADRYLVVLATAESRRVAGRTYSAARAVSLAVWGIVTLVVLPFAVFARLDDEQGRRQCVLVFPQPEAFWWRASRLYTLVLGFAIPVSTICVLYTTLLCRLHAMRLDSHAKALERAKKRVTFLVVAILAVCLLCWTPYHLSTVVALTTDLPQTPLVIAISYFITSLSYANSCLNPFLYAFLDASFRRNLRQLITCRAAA
OX1R HTRF conf: OX1R (HCRTR1) antagonists, confirmation, cell-based, HTRF; shares compounds with OX1R antag-1; OX1R-expressing cells, HTRF antagonist assay; inhibition, % at 6.6 µM; 49% of 1,800 active; AID 492964, 2010; in the data active means inhibition above about 55%;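 further: CHO cells expressing OX1R stimulated with orexin A at about EC80; 0% = agonist challenge alone and 100% = reference antagonist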
CHO-K1 HTRF: signal inhibition in parental CHO-K1 cells, counter-screen for OX1R antagonist project, cell-based, HTRF. 48% of 1,800 active. inhibition, % at 6.6 µM. shares compounds with OX1R antag-1. HTRF counterscreen. AID 493232, 2011; in the data active means inhibition above about 17%;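 further: 0% = agonist challenge with vehicle and 100% = vehicle alone without agonist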
* = called active by the depositor.

What do the screens show for `CC(NNC(=S)N1CCN(c2ccccn2)CC1)c1nccc2ccccc12` (stereo not drawn)?
TAAR1 antag: 29; TAAR1 ag: 10

What do the screens show for `COc1cc(SC)ccc1C(=O)Nc1ccc2ncccc2c1`?
TAAR1 antag: 9; TAAR1 ag: 2; CHO parental Ca: -23; OX1R antag-1: 90*; OX1R antag-2: -1; GPR7 antag: -3; OX1R HTRF conf: 86*; CHO-K1 HTRF: 14

How did O=C(CCCc1ccccn1)c1ccc(-c2ccccc2)cc1 do in these assays?
TAAR1 antag: 4; TAAR1 ag: 0

How did COc1ccc(-n2nc([N+](=O)[O-])c(=NCCCN3CCCC3=O)n2O)cc1 do in these assays?
TAAR1 antag: -2; TAAR1 ag: 1; CHO parental Ca: -5; OX1R antag-1: 154*; OX1R antag-2: 0; GPR7 antag: -13; OX1R HTRF conf: 51; CHO-K1 HTRF: 88*

What do the screens show for `COCC(C)NC(=O)c1ccc2c(c1)S(=O)(=O)c1ccccc1C2=O` (stereo not drawn)?
TAAR1 antag: 0; TAAR1 ag: 2; CHO parental Ca: -4; OX1R antag-1: 109*; OX1R antag-2: -4; GPR7 antag: -20; OX1R HTRF conf: 50; CHO-K1 HTRF: 55*

How did c1ccc2c(c1)ncn2CCCOc1ccc2c(c1)CCC2 do in these assays?
TAAR1 antag: 17; TAAR1 ag: 14; CHO parental Ca: 15; OX1R antag-1: 21; OX1R antag-2: -16; GPR7 antag: -3

What do the screens show for `CCOC(=O)c1nn(-c2ccccc2)c(=O)c(C#N)c1C`?
TAAR1 antag: -2; TAAR1 ag: 5; CHO parental Ca: -10; OX1R antag-1: 145*; OX1R antag-2: -13; GPR7 antag: -8; OX1R HTRF conf: 48; CHO-K1 HTRF: 81*

How did CNC(=O)COC(=O)c1ccc([N+](=O)[O-])cc1Cl do in these assays?
TAAR1 antag: -26; TAAR1 ag: 1; CHO parental Ca: -13; OX1R antag-1: 120*; OX1R antag-2: -10; GPR7 antag: -2; OX1R HTRF conf: 46; CHO-K1 HTRF: 74*

Results for COc1ccc(N=NC2=C(O)CC(C)(C)CC2=O)cc1 ?
TAAR1 antag: 2; TAAR1 ag: 2; CHO parental Ca: -4; OX1R antag-1: 102*; OX1R antag-2: -10; GPR7 antag: -1; OX1R HTRF conf: 33; CHO-K1 HTRF: 28*

Results for CCC1CCCCN1C(=O)CCCOc1ccccc1 (stereo not drawn) ?
TAAR1 antag: 7; TAAR1 ag: 2; CHO parental Ca: -22; OX1R antag-1: 5; OX1R antag-2: -18; GPR7 antag: -3

How did COc1ccc(-c2cc(C(F)F)n3ncc(C(=O)n4ccnc4C)c3n2)cc1 do in these assays?
TAAR1 antag: -21; TAAR1 ag: -4; CHO parental Ca: -17; OX1R antag-1: 108*; OX1R antag-2: -14; GPR7 antag: -4; OX1R HTRF conf: 43; CHO-K1 HTRF: 29*

How did C=CCC1(CC=C)CC(Cc2cnccn2)N(C(=O)OC(C)(C)C)C1 (stereo not drawn) do in these assays?
TAAR1 antag: -39; TAAR1 ag: 4

Results for CCOC(=O)N1CCN(C2=C(NS(=O)(=O)c3ccc(NC(C)=O)cc3)C(=O)c3ccccc3C2=O)CC1 ?
TAAR1 antag: -17; TAAR1 ag: 5; CHO parental Ca: -11; OX1R antag-1: 83*; OX1R antag-2: -5; GPR7 antag: -10; OX1R HTRF conf: 59*; CHO-K1 HTRF: 83*
